# HUVEC prolif 384 – inhibitors of HUVEC proliferation, primary screen, cell-based, 384-well; CellTiter-Glo luminescence, 72 h; active compounds read low; 1.1% of 86,000 active; viability, % at 10 µM (by protocol);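 active = viability at or below 30%; inactive = viability above 30%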;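 also: 100% = median luminescence of DMSO-only cell control wells on each plate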
# H69AR growth 86K – proliferation blockers of H69AR lung cancer cells, primary screen, cell-based, human, 86K library. H69AR lung tumor viability, ATP luminescence, 72 h; active compounds read low. viability, % at 10 µM. 6% of 85,000 active. AID 598, 2007;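 active = viability at or below 40%; inactive = viability above 40%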;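 also: multidrug resistant small cell line overexpressing MRP-1 efflux transporter; 100% = mean luminescence of untreated control wells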
# HCT116 bCat-KO – primary screen for growth suppressors in beta-catenin knockout HCT116 cells (colon tumor, human) | HCT116 beta-catenin knockout viability, CellTiter-Glo, 60 h; active compounds read low | viability, % at 10 µM | 1.5% of 140,000 active | AID 818, 2007;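 active = viability at or under a set limit, the compound median less 4 SD, cut at about 6% in these data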;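 also: 0% = Hyamine 1622 control at 20 µM and 100% = untreated cell control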
# Lung fibro prol – antiproliferative effect on LL 47 fibroblasts – human, LL 47 cells, CellTiter-Glo luminescence, primary screen; 1.1% of 85,000 active; LL 47 human lung fibroblast viability, ATP luminescence; active compounds read low; viability, % at 10 µM;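 active = viability at or below 50% in the single dose screen; inactive = viability above 50%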;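 also: compound exposure lasted 72 h before the ATP readout; 100% = median luminescence of untreated cell-only wells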
#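 Benchmarks: Cell-only wells, no compound | Test system: LL 47 human lung fibroblasts, passage 12 or lower | Input: 1,150 cells/well | Measured by: CellTiter-Glo luminescence measuring cellular ATP | Medium: IMEM, 15% FBS supplement | Schedule: Overnight attachment after seeding, then 72 h compound exposure at 37 °C | Doses: Compound addition at 0.1% DMSO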
# PTEN del growth – growth suppression of PTEN-null HCT116, primary screen, cell-based, CellTiter-Glo. HCT116 PTEN-null viability, 60 h; active compounds read low. viability, % at 10 µM. 1.2% of 140,000 active;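 active = viability at or below a set limit, 4 SD under the median of all tested compounds, cut at about 3.7% in these data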;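 also: PTEN knockout HCT116 line with beta catenin targeted HCT116 as companion control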
# Starred values were filed as active, the others as inactive; . = no result given. Only a selection was taken, and hits are over-represented in it overall.
SMILES,HUVEC prolif 384,H69AR growth 86K,HCT116 bCat-KO,Lung fibro prol,PTEN del growth
CCCCN1C(=O)CN(CCc2ccccc2)C(=O)C1c1ccc(OC)cc1 (centres undefined),104,38*,92,92,87
CS(=O)(=O)N1CCC(C(=O)N2CCC(Cc3ccccc3)CC2)CC1,103,79,95,111,89
CN1C2C=C3C(C#N)=C(N)C(C#N)(C#N)[C@H](c4c(F)cccc4F)[C@H]3C1CC2 (some centres undefined),93,18*,52,97,62
COC(=O)/C(=C1/Oc2ccc(C(C)(C)C)cc2S1)C(F)(F)F,.,.,98,.,104
CSc1nc(SCC(=O)NCc2ccco2)c2c3c(sc2n1)COC(C)(C)C3,62,23*,31,62,40
C=CCSc1nnc(-c2cc3c(s2)-c2ccccc2CC3)o1,.,.,86,.,92
CCC(C)(C)C1CCc2c(sc(NC(=O)c3cccs3)c2C(N)=O)C1 (centres undefined),93,81,90,88,87
C=CCn1c(O)c(N=NC(=S)Nc2cccc(C)c2)c2ccccc21,48,22*,13,52,14
O=C(N/N=C/c1ccco1)c1cc(-c2ccc3ccccc3c2)n[nH]1,3.7*,1.8*,48,76,27
CN(C)N1C(N)=C(C#N)C(c2cccnc2)C2=C1CCCC2=O (centres undefined),.,.,90,.,91
Cc1noc(C)c1Cc1ccc(O)cc1,.,.,96,.,97
CCOc1cc2[nH]c(=O)n(CC3CCC(C(=O)NC4CCCCC4)CC3)c(=O)c2cc1OCC (centres undefined),30*,90,.,100,.
CCc1ccc2nc(SCC(=O)N3CC(=O)Nc4ccccc43)c(C#N)cc2c1,32,5.2*,11,65,16
O=C(CNc1ccc(C(F)(F)F)cc1[N+](=O)[O-])OCC(=O)c1ccccc1,98,93,103,95,89
CCOC(=O)N1CCC(c2cc(=O)n3[nH]c(C)c(-c4ccc(F)cc4)c3n2)CC1,6.4*,96,25,84,46
Oc1ccccc1CN1CCC(C(O)(c2ccccc2)c2ccccc2)CC1,.,.,63,.,59
COc1cc(C(=O)Nc2cccc3cccnc23)cc(OC)c1OC,90,71,83,96,77
COc1ccc(C=C(C(C)=O)C(C)=O)cc1OC,89,22*,111,103,92
O=S(=O)(CCSc1nc2ccccc2o1)c1nc2ccccc2s1,12*,95,5.1*,6.2*,3.5*
COc1cc(NS(=O)(=O)c2ccc3c(c2)oc(=O)n3C)cc(OC)c1OC,71,27*,31,92,28
O=C(COc1ccc([N+](=O)[O-])cc1)NN=C1CCCC1,.,.,88,.,88
Cc1ccc(N=c2ssnc2Cl)cc1,101,2.4*,97,97,88
Cc1ccc(NC(=O)COc2ccc(/C=C3/SC(=Nc4ccccc4)N(Cc4cccnc4)C3=O)cc2)cc1,.,.,2.7*,.,2.2*
COCCN(C(=O)C(F)(F)F)C(C(=O)NC1CCCCC1)c1ccco1 (centres undefined),90,93,92,105,81
CCC(=O)Nc1ccc(C(=O)CSc2nnc(-c3ccc(NS(C)(=O)=O)cc3)n2C)cc1OC,.,.,92,.,101
SMILES,HUVEC prolif 384,H69AR growth 86K,HCT116 bCat-KO,Lung fibro prol,PTEN del growth
CS/C(=N\S(=O)(=O)c1ccccc1)c1ccccc1,.,.,97,.,102
CC(=O)N(CN1C(=O)c2ccccc2C1=O)c1ccc2c(c1)oc1ccccc12,.,.,101,.,101
CC(Sc1nc(N(C)C)nc(N2CCOCC2)n1)C(=O)Nc1ccccc1 (centres undefined),102,31*,109,94,95
COc1ccc(C(=O)c2ccc(N(C)C)cc2)c(OC)c1,.,.,9,.,9
CCOC(=O)C1C(=O)OC(C)(C)C1C(C)C(=O)c1ccccc1 (centres undefined),96,81,108,105,101
O=C(CC1(O)C(=O)N(Cc2ccccc2Cl)c2ccccc21)c1ccco1 (centres undefined),68,15*,12,96,11
Cc1c(C(=O)NC2CCCc3ccccc32)oc2ccc(S(=O)(=O)N3CCCC3)cc12 (centres undefined),51,35*,64,65,56
COc1ccc(-c2c(-c3ccc(O)cc3O)n[nH]c2C)cc1OC,67,21*,41,80,32
Cc1oc(-c2cccc(Cl)c2)nc1CN1CCC(C(=O)N2CCN(c3ccccc3F)CC2)CC1,16*,5.8*,.,86,.
COC(=O)c1nc(NC2=NCCCCC2)n[nH]1,94,39*,114,.,107
CC(C)OC(=O)c1nn2c(C(F)(F)F)cc(-c3ccc(Br)o3)nc2c1Br,77,35*,95,76,95
c1ccc(C2C3=C(Nc4ncnn42)c2ccccc2CCC3)cc1 (centres undefined),95,78,94,89,91
COc1cc2c(cc1NC(=O)c1ccncc1)oc1ccccc12,75,48,82,71,89
COc1ccc(COc2cc(-c3cccc(OC)c3)nc3ccc(NC(=O)C(C)C)cc23)cc1,.,.,21,.,25
CCCCC(=O)c1c(O)c2ccccc2oc1=O,.,.,96,.,97
O=C(O)C1CCCN1C(=O)OCc1ccccc1 (centres undefined),105,95,101,95,100
CC(=O)c1c(N2CCN(Cc3ccccc3)CC2)[nH]c(-c2ccccc2)nc1=S,77,4.6*,93,93,91
O=c1cc(CN2CCN(c3ccc(F)cc3)CC2)c2cc3c(cc2o1)CCCC3,54,32*,90,68,87
Nc1ccccc1C(=O)NCc1ccc(Cl)cc1,.,.,88,.,94
Cc1[nH]c2c(ccc3ccccc32)c1C1C(CCN)C1(C)C (centres undefined),2.4*,4.4*,1.9*,2.7*,1.8*
Cc1ccc(-c2nn(-c3ccccc3)cc2/C=N/NC(=O)CSc2nnc(C)n2-c2ccccc2)cc1,.,.,3.6*,.,3.4*
O=C/C(=C\Nc1ccc(Cl)cn1)c1nc2cc(Cl)ccc2o1,35,38*,68,89,56
COc1cc(NC(=O)C2=C(N3CCOCC3)/C(=C\c3ccc(Cl)cc3Cl)CC2)cc(OC)c1OC,.,.,71,.,67
Cc1ccc(-n2c(SCC(=O)NCc3ccco3)nc3sc(C)c(C)c3c2=O)cc1,57,36*,86,90,87
O=C(O)c1ccccc1SC1CC(=O)N(c2ccccc2)C1=O (centres undefined),.,.,97,.,104

# Screening results as filed in PubChem.
